Screening data (PubChem)
In the library only some 3.5% were active in any assay of this set; here they are far more common.
MrgX1 antagonist: blocks BAM8-22 activation of human MrgX1 receptor. Q96LB2. MRGX1-HEK293 calcium flux, Fluo-4, BAM8-22 antagonism; active compounds read low. B-score at 10 µM. 1.3% of 310,000 active. AID 588676;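 active = calcium-response B-score plate-corrected more than 3 library SD below zero, starting fluorescence within 5 deviations, no agonist response on first addition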;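 also: peak minus trough fluorescence over baseline after final BAM8-22 challenge near maximal dose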
Target sequence (Q96LB2 whole entry, looked up): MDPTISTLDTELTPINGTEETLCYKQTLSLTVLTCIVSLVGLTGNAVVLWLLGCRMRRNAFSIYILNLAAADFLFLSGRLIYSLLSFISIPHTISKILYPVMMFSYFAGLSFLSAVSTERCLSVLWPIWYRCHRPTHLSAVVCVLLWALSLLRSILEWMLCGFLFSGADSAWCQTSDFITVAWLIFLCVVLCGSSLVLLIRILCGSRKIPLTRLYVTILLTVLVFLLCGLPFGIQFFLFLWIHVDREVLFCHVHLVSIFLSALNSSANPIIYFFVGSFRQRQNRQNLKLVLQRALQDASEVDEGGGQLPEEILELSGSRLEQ
MrgX1 agonist: human MrgX1 receptor agonism, primary screen; Q96LB2; MrgX1-HEK293 cells, Fluo-4 calcium fluorescence, agonist mode; active compounds read high; B-score at 10 µM; 0.44% of 310,000 active;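 active = calcium response B-score plate-corrected fluorescence ratio at least 3 library SD, with starting fluorescence B-score inside 5 SD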
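Assay system: MrgX1-expressing HEK293 cells / Amount: fifteen thousand cells per well / Doses: test compound in the initial addition of three / Timing: cells plated overnight, dye loaded 0.5 h 37 °C, 0.5 h room temperature / Technique: kinetic calcium dye fluorescence, Fluo-4 NW / Control set: positive and negative controls per plate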
RGS4 pot: potentiators or activators of RGS4; B-score at 10 µM; HEK293 M3R/inducible RGS4, carbachol calcium flux Fluo4; active compounds read low; 0.92% of 310,000 active; AID 463111;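 active = B-score of the integrated calcium signal more than 4 SD below the library mean, with starting fluorescence not abnormally high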;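 also: negative B-score means reduced calcium response which marks RGS4 activation or potentiation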
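Detection: kinetic calcium fluorescence imaging with Fluo4-AM dye, 2 µM / Material: HEK293 cells with stable M3R and inducible RGS4 / Schedule: recording 10 s baseline at 1 Hz, 100 s post-agonist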
RGS4 inh: human RGS4 inhibition; HEK293 M3R/RGS4 inducible, Fluo-4 calcium flux; active compounds read high; triggered by carbachol at its EC20; B-score at 10 µM; 0.45% of 310,000 active;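 active = B-score, a plate-corrected calcium signal, over three deviations above library mean, with baseline fluorescence within five deviations of library mean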;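 also: RGS4 expression induced by doxycycline in cells with stable M3 receptor; B-score is computed from the integrated fluorescence ratio over baseline after carbachol; higher B-score means a larger calcium signal and so more RGS4 inhibition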
Target sequence (P49798 whole entry, looked up): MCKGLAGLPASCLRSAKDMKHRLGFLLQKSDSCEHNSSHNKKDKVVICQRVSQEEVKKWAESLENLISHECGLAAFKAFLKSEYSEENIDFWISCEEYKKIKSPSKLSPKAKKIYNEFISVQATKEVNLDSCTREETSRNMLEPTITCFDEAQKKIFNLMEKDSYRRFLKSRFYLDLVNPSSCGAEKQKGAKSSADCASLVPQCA
MrgX1 allo act: allosterically activates human MrgX1 receptor signaling; B-score at 10 µM; Q96LB2; MrgX1-HEK293, Fluo-4 calcium flux, FDSS; active compounds read high; AID 588675; 0.63% of 310,000 active;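 active = plate-corrected calcium response at least 3 library SD above typical, normal starting fluorescence, not activating the receptor alone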;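 also: compound read alongside a low EC10 to EC30 dose of BAM8-22 agonist; peak minus trough fluorescence over baseline measured at the second addition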
MrgX1 ant reconf: confirmation of human MrgX1 receptor antagonists; 19% of 2,300 active; remaining BAM8-22 calcium response % of control (active compounds read low), % at 10 µM; MrgX1-HEK293, BAM8-22 calcium flux, Fluo-4; active compounds read low; AID 602420; shares compounds with MrgX1 antagonist;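 active = remaining agonist calcium response no higher than 100% minus 3 SD of agonist-only control wells, with starting fluorescence near control levels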;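 also: agonist BAM8-22 given at a near maximal EC90 to ECmax level; peak minus minimum fluorescence divided by baseline after agonist addition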
HEK293 Ca flux: counter-screen for MrgX1 antagonists: effect in parental HEK293 cells; shares compounds with MrgX1 antagonist; Fluo-4 calcium fluorescence, FDSS; fluorescence ratio F(max-min)/F0 at 10 µM; 2% of 4,000 active; AID 624111;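 active = duplicate-averaged calcium fluorescence ratio at least three times the standard deviation of buffer wells, a nonspecific response in parental cells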
HEK293 Ca counter: MrgX1 allosteric activator counter-screen hit in parental HEK293 cells | AID 624114 | shares compounds with MrgX1 antagonist | fluorescence ratio F(max-min)/F0 at 10 µM | parental HEK293 calcium flux, Fluo-4 fluorescence ratio; active compounds read high | 0.4% of 4,000 active;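 active = calcium fluorescence ratio, averaged over duplicates, at least 3 SD of the buffer-well ratio, meaning a nonspecific response in receptor-free cells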;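 also: untransfected parental HEK293 lacking MrgX1 used as counterscreen for MrgX1 allosteric activators; fluorescence change taken during the second addition on a kinetic imager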
HEK293 Ca cntr2: counter-screen for MrgX1 activators: effect in parental HEK293 cells | AID 624115 | shares compounds with MrgX1 antagonist | 8.7% of 4,000 active | Fluo-4 calcium fluorescence (FDSS); active compounds read high | fluorescence ratio F(max-min)/F0 at 10 µM;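 active = calcium fluorescence ratio at least three times the spread of buffer wells, meaning a non-specific response in parental cells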
Of the large screens only hits and unclear results are named; the others gave an inactive call (follow-up assays come after a bar, where shown); ! = not confirmed by another sample.

O=C(CNC(=O)c1ccccc1)OC1CCCCC1	none
CCOC(=O)c1c(NC(=O)c2c(Br)cnn2CC)sc(C)c1C	MrgX1 antagonist -7.1 | MrgX1 ant reconf inactive | HEK293 Ca flux inactive | HEK293 Ca counter inactive | HEK293 Ca cntr2 inactive
O=C(Nc1cccc(O)c1)c1cc(S(=O)(=O)N2CCCC2)ccc1Cl	MrgX1 antagonist -5.1 | MrgX1 ant reconf inactive | HEK293 Ca flux inactive | HEK293 Ca counter inactive | HEK293 Ca cntr2 inactive
O=C(NCC(c1ccco1)N1CCc2ccccc2C1)C(=O)Nc1ccc(F)cc1F (centres undefined)	MrgX1 antagonist -5.81 | MrgX1 ant reconf inactive | HEK293 Ca flux inactive | HEK293 Ca counter inactive | HEK293 Ca cntr2 inactive
Cn1c(=O)c(=O)n(C)c2cc(S(=O)(=O)Nc3ccc4c(c3)OCCO4)ccc21	MrgX1 antagonist -5.9 | MrgX1 ant reconf inactive | HEK293 Ca flux inactive | HEK293 Ca counter inactive | HEK293 Ca cntr2 inactive
O=C(c1ccco1)N1CCN(C(=O)c2ccccc2Oc2ccccc2)CC1	MrgX1 antagonist -4.6 | MrgX1 ant reconf 79% | HEK293 Ca flux inactive | HEK293 Ca counter inactive | HEK293 Ca cntr2 inactive
Cc1ccc(OCC(=O)N2CCc3ccccc3C2)cc1	none
Cc1cccc(N2C(=O)/C(=C/c3ccccn3)SC2=S)c1	none
Cc1cccc2cc3c(N)c(C(=O)N4CCOCC4)sc3nc12	MrgX1 antagonist -5.14 | MrgX1 ant reconf inactive | HEK293 Ca flux inactive | HEK293 Ca counter inactive | HEK293 Ca cntr2 48.3
Nc1nc(N2CCN(c3ccc(Cl)cc3)CC2)n[nH]1	none
CCCn1c(SCC(=O)N2CCCc3ccccc32)nc2c1c(=O)n(C)c(=O)n2C	none (no result: RGS4 pot, RGS4 inh)
COc1ccc(C(c2nnnn2C2CCCC2)N2CCN(C(=O)c3ccco3)CC2)cc1OC (centres undefined)	none
Cc1cc(NC(=O)c2oc3ccccc3c2C)ccc1-n1cnnn1	none
Nc1nc(N2CCN(c3ccccc3)CC2)n[nH]1	MrgX1 antagonist -5.66 | MrgX1 ant reconf inactive | HEK293 Ca flux inactive | HEK293 Ca counter inactive | HEK293 Ca cntr2 inactive
O=c1[nH]c2cc(Br)cnc2nc1/C=C(\O)c1ccc(F)cc1	MrgX1 antagonist -6.95 | MrgX1 ant reconf 75.0% | HEK293 Ca flux inactive | HEK293 Ca counter inactive | HEK293 Ca cntr2 inactive
COCCn1c(=O)[nH]c2cc(C(=O)Nc3nnc(C)s3)ccc21	none
COc1ccc(OC)c(N(CC(=O)N2CCC(C)CC2)S(=O)(=O)c2ccccc2)c1	none
COc1ccccc1N1CCN(C(=O)CN(c2ccc(C)c(C)c2)S(C)(=O)=O)CC1	MrgX1 antagonist -4.8 | MrgX1 ant reconf inactive | HEK293 Ca flux inactive | HEK293 Ca counter inactive | HEK293 Ca cntr2 inactive
O=C(N/N=C/c1ccccc1Cl)c1ccncc1	none
Cc1nonc1C1CCCN1C(=O)c1cc(COc2ccc(F)cc2Cl)on1 (centres undefined)	MrgX1 antagonist -8.8 | MrgX1 ant reconf inactive | HEK293 Ca flux inactive | HEK293 Ca counter inactive | HEK293 Ca cntr2 inactive
COc1cccc(CN(C)C(=S)Nc2cccc(C)c2)c1	MrgX1 antagonist -4.89 | MrgX1 ant reconf inactive | HEK293 Ca flux inactive | HEK293 Ca counter inactive | HEK293 Ca cntr2 inactive
Cc1sc2nc(CSc3ccccc3)nc(N3CCC(C(N)=O)CC3)c2c1C	MrgX1 antagonist -11 | MrgX1 ant reconf inactive | HEK293 Ca flux inactive | HEK293 Ca counter inactive | HEK293 Ca cntr2 inactive
COc1ccc(NC(=O)CN(C)C(=O)CSc2ccc3c(c2)OCCO3)cc1	MrgX1 antagonist -5.2 | MrgX1 ant reconf inactive | HEK293 Ca flux inactive | HEK293 Ca counter inactive | HEK293 Ca cntr2 inactive
Cc1ccc(CN2C(=O)c3ccccc3Sc3ccc(C(=O)NCCCN4CCOCC4)cc32)cc1	none
O=C(c1cccc(C(=O)N2CCN(c3ncccn3)CC2)c1)N1CCN(c2ncccn2)CC1	none
O=C(CCNC(=O)c1ccc([N+](=O)[O-])cc1)Nc1cccc(S(=O)(=O)N2CCCCC2)c1	none
C[C@]12C(=O)N(c3ccc(Br)cc3)C(=O)N1[C@@H]1c3ccccc3OC[C@@H]1[C@H]2c1ccccc1	none
O=C(CCc1nnc2n(CCc3ccccc3)c(=O)c3ccccc3n12)NCCCN1CCCCC1	none
O=C(N/N=C/c1ccoc1)c1cc(O)cc(O)c1	none
COc1ccc(-n2c(O)c(/C=N/Nc3nc(C)cc(C)n3)c3ccccc3c2=O)cc1OC	none
COc1ccc(N=Cc2ccc(-c3ccccc3)o2)cc1	MrgX1 antagonist -6 | MrgX1 ant reconf inactive | HEK293 Ca flux inactive | HEK293 Ca counter inactive | HEK293 Ca cntr2 inactive
O=c1cc(-c2ccc(Cl)cc2)oc(=O)[nH]1	none
COc1ccc(S(=O)(=O)n2nc(-c3cc(OC)c(OC)c(OC)c3)cc2N)cc1OC	none (no result: RGS4 pot, RGS4 inh)
CN(C)c1ccc(C2N(c3ccc(Cl)cc3)C(=O)C3CCCN32)cc1 (centres undefined)	MrgX1 antagonist -6 | MrgX1 ant reconf inactive | HEK293 Ca flux inactive | HEK293 Ca counter inactive | HEK293 Ca cntr2 inactive
COc1cccc(C(=O)Nc2cccnc2)c1	MrgX1 antagonist -5 | MrgX1 ant reconf inactive | HEK293 Ca flux inactive | HEK293 Ca counter inactive | HEK293 Ca cntr2 inactive
Cc1ccccc1NC(=O)COc1coc(CN2CCCc3ccccc32)cc1=O	none
COc1ccc(C)cc1N(CC(=O)Nc1ccc(S(=O)(=O)N2CCOCC2)cc1)S(C)(=O)=O	MrgX1 antagonist -5.2 | MrgX1 ant reconf inactive | HEK293 Ca flux inactive | HEK293 Ca counter inactive | HEK293 Ca cntr2 inactive
CCOC(=O)N1CCN(C(=O)CCN2C(=O)COc3ccc(C)cc32)CC1	MrgX1 antagonist -6 | MrgX1 ant reconf inactive | HEK293 Ca flux inactive | HEK293 Ca counter inactive | HEK293 Ca cntr2 inactive
COc1cccc(C(=O)NCc2cccnc2)c1	MrgX1 antagonist -5.5 | MrgX1 ant reconf inactive | HEK293 Ca flux inactive | HEK293 Ca counter inactive | HEK293 Ca cntr2 inactive
CCN(CC)CCN1C(=O)Cn2c(C)c(C)c3cccc1c32	MrgX1 antagonist -5! | MrgX1 ant reconf inactive | HEK293 Ca flux inactive | HEK293 Ca counter inactive | HEK293 Ca cntr2 inactive
COc1ccc(C(=O)N/C(N)=N/c2nc3ccccc3o2)cc1	none
CC1CCCC(C)N1C(=O)CSCc1ccc(Cl)cc1 (centres undefined)	MrgX1 antagonist -4.7 | MrgX1 ant reconf inactive | HEK293 Ca flux inactive | HEK293 Ca counter inactive | HEK293 Ca cntr2 inactive
c1ccc(-n2ncc3c(NCCN4CCCCC4)ncnc32)cc1	none
Oc1c(Cl)cc(Cl)cc1/C=C/c1ccc2cccc(O)c2n1	MrgX1 antagonist -7.7 | MrgX1 ant reconf inactive | HEK293 Ca flux inactive | HEK293 Ca counter inactive | HEK293 Ca cntr2 inactive
